Measured values from different studies.
Protocols differ between the studies behind these lines.
Target: TRAF2 and NCK-interacting protein kinase (TNIK, Homo sapiens, UniProt Q9UKE5)

| Structure (SMILES) | test | conditions | quantity | value |
| --- | --- | --- | --- | --- |
| CC1(C)NC(=O)c2[nH]c3c(Cl)c(Cl)ccc3c2C1C#N (stereo not drawn) | thermal stability, DSF | 10 µM | ΔTm | 0 °C |
| O=C(N[C@H]1CCCCC/C=C\C2C[C@@]2(C(=O)O)NC(=O)[C@@H]2C[C@@H](Oc3ccncc3)CN2C1=O)OC1CCCC1 (stereo partly drawn) | binding, competition with immobilised ligand | 1 µM | remaining binding | 78% |
| Cc1sc(C(=O)NC2COC2)cc1-n1cc(NC(=O)Nc2c(F)cccc2Cl)cn1 | enzyme activity, inhibitor | 10 µM | remaining activity | 94.5% |
| CC(C)(O)[C@H]1CC[C@H](Nc2ccc3ncc(-c4cccc(C(F)(F)F)c4)n3n2)CC1 | enzyme activity, inhibitor | 1 µM | remaining activity | 96.9% |
| CCC1(CC)NC(=O)c2c(c3ccc(Cl)c(Cl)c3n2C)C1C#N (stereo not drawn) | thermal stability, DSF | 10 µM | ΔTm | 0.3 °C |
| c1ccc(CNc2nc(N3CCOc4ccccc43)nc3c2CCCC3)cc1 | target engagement in cells, inhibitor, chemoproteomics | 20 mM | inhibition | -8% |
| COc1cc(Cl)c(C(=O)N[C@@H](CN[C@H]2CC[C@@H](N)CC2)Cc2ccc(C#N)cc2)cc1-c1ccc(CN[C@H](C)c2ccc(C)cc2)o1 | enzyme activity, inhibitor | 1 µM | remaining activity | 100% |
| Cn1c2c(c3ccc(Cl)c(Cl)c31)C(C#N)C1(CCOCC1)NC2=O (stereo not drawn) | thermal stability, DSF | 10 µM | ΔTm | -0.1 °C |
| CNC(=O)c1cc2c(Oc3ccc(NC(=O)C4(C(=O)Nc5ccc(F)cc5)CC4)cc3)ccnc2cc1OC | enzyme activity, inhibitor, radiometric | 1 µM | inhibition | 73% |
| Cn1c2c(c3ccc(Cl)c(Cl)c31)C(C#N)C1(CCN(C(=O)OC(C)(C)C)CC1)NC2=O (racemic) | thermal stability, DSF | 10 µM | ΔTm | -0.1 °C |
| CCCCNc1ncc2c(-c3ccc(F)cc3)nn(C[C@H]3CC[C@H](N)CC3)c2n1 | target engagement in cells, inhibitor, chemoproteomics | 20 mM | inhibition | 62.6% |
| Cn1nc(C(=O)NCc2ccc(C(=O)O)cc2)cc1-c1ccc2[nH]ccc2c1 | cell-free assay, competition with immobilised ligand | 0.1 µM | remaining binding | 97% |
| Cn1cnc(Br)c1C1=CN(c2ncnc3[nH]cnc23)CCS1 | enzyme activity, inhibitor, radiometric | 2 µM | inhibition | 88.7% |
| CCCCN(CCCC)C(=O)CN1C[C@@H](c2cc(OC)c3c(c2)OCO3)[C@H](C(=O)O)[C@H]1CC(C)(C)CCC | cell-free assay, competition with immobilised ligand | 1 µM | remaining binding | 86% |
| N#CC1c2c([nH]c3c(Cl)c(Cl)ccc23)C(=O)NC12CCCCC2 (racemic) | thermal stability, DSF | 10 µM | ΔTm | 0 °C |
| CS(=O)(=O)c1cc(C2(NC(=O)c3cncc4c3cnn4-c3ccc(F)cc3)CC2)ccn1 | cell-free assay, competition with immobilised ligand | 1 µM | remaining binding | 95% |
| O=C(CSc1nc2nccnc2c(=O)n1CCc1ccccc1)Nc1nccs1 | enzyme activity, inhibitor | 10 µM | inhibition | -4% |
| CO[C@@H](C)c1c(Nc2ccc([C@@H](N(C)C(=O)C3CCS(=O)(=O)CC3)C(F)(F)F)cc2)cnc2cc(Cl)nn12 | cell-free assay, competition with immobilised ligand | 1 µM | remaining binding | 100% |
| Cn1c2c(c3ccc(Cl)c(Cl)c31)C(C#N)C1(CCNCC1)NC2=O (racemic) | thermal stability, DSF | 10 µM | ΔTm | -0.1 °C |
| CCC(=O)N[C@H]1CC[C@@H](C(=O)N(C)c2ccc(-c3nc4ccccc4o3)cc2)C1 | cell-free assay, competition with immobilised ligand | 1 µM | remaining binding | 100% |
| O=C(Nc1cnn(-c2csc(C(=O)NC3COC3)c2)c1)Nc1c(F)cccc1Cl | enzyme activity, inhibitor | 5 µM | remaining activity | 84.3% |
